Legend:
Mus musculus = test: Toxicity in ip dosed mouse assessed as optimum dose that providing maximum increase in life span administered qd for 1 to 5 days; type: organism-based; conditions: in vivo
Procedure, shortened: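 Mice were C3H/DBA2 F1 hybrids weighing 18.5-22.5 g. L1210 cells (10^5) were implanted ip or sc above the right axilla. Daily ip treatment began 24 h later and continued for 5 days (dq 1-5), given in water or as a homogenized suspension in aqueous methylcellulose. The optimum dose (mg/kg/day) is the one giving maximum life-span increase (T/C% - 100). Groups were six mice; 50-day survivors were counted.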

[1] = Lipophilic-hydrophilic balance, Rm of the compound by reversed-phase partition chromatography; type: physicochemical
L1210 [2] = test: Antitumor activity against mouse L1210 cells subcutaneously xenografted in ip dosed C3H/DBA2 F1 hybrid mouse assessed as increase in host lifespan administered daily for 5 days starting 24 hrs post-tumor implantation; type: functional
Procedure, shortened: (§1)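 10⁵ L1210 cells implanted sc above the right axilla into 18.5-22.5-g C3H/DBA2 F1 mice. Daily ip dosing for 5 days from 24 h after implant, as water-soluble salts or as homogenized suspensions in aqueous methylcellulose. Groups of six mice. Increase in life span (T/C% − 100) at the optimum dose (maximal life-span increase, mg/kg/day); 50-day survivors counted.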

L1210 [3] = test: Antitumor activity against mouse L1210 cells intraperitoneally xenografted in ip dosed C3H/DBA2 F1 hybrid mouse assessed as increase in host lifespan administered daily for 5 days starting 24 hrs post-tumor implantation; type: functional
Procedure, shortened: as §1, with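 “ip” for “sc above the right axilla”, “treatment” for “dosing”, “salts (methanesulfonate or hydrochloride)” for “salts”, “Read-out is increase” for “Increase”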

| SMILES | Activity (Mus musculus) [mg/kg] | Rm [1] | ILS (L1210 [2]) [%] | ILS (L1210 [3]) [%] |
| --- | --- | --- | --- | --- |
| CCCCCCCCCCCCCCCCCC(=O)N(c1ccc(Nc2c3ccccc3nc3cc(NC(C)=O)ccc23)cc1)S(C)(=O)=O | 450 | 0.87 | 39 | 68 |
| CCCC(=O)N(c1ccc(Nc2c3ccccc3nc3c(C)cccc23)c(OC)c1)S(C)(=O)=O | 75 | 0.53 | – | 52 |
| CCC(=O)N(c1ccc(Nc2c3ccccc3nc3c(C)cccc23)c(OC)c1)S(C)(=O)=O | 25 | 0.37 | – | 31 |
| COc1cc(N(C(C)=O)S(C)(=O)=O)ccc1Nc1c2ccccc2nc2c(C)cccc12 | 7.5 | 0.24 | – | 38 |
| CCCC(=O)N(c1ccc(Nc2c3ccccc3nc3cc([N+](=O)[O-])ccc23)cc1)S(C)(=O)=O | 50 | 0.27 | – | 52 |
| CCN(CC)/N=N/c1ccc2c(Nc3ccc(NS(C)(=O)=O)cc3)c3ccccc3nc2c1 | – | 0.49 | – | – |
| CS(=O)(=O)Nc1ccc(Nc2c3ccccc3nc3cc([N+](=O)[O-])ccc23)cc1 | 25 | -0.07 | 43 | 123 |
| COc1cc(NS(C)(=O)=O)ccc1Nc1c2ccccc2nc2c(C)cccc12 | 6 | 0.11 | 47 | 111 |
| CCCCC(=O)N(c1ccc(Nc2c3ccccc3nc3c(C)cccc23)c(OC)c1)S(C)(=O)=O | 250 | 0.66 | – | 50 |
| CCCCCC(=O)N(c1ccc(Nc2c3ccccc3nc3c(C)cccc23)c(OC)c1)S(C)(=O)=O | 66 | 0.79 | – | 39 |
| CC(=O)Nc1ccc2c(Nc3ccc(N(C(C)=O)S(C)(=O)=O)cc3)c3ccccc3nc2c1.Cl | 28 | -0.19 | 43 | 118 |
| CCC(=O)N(c1ccc(Nc2c3ccccc3nc3cc(NC(C)=O)ccc23)cc1)S(C)(=O)=O.Cl | 40 | 0 | 88 | 135 |
| CCC(=O)N(c1ccc(Nc2c3ccccc3nc3ccccc23)cc1)S(C)(=O)=O.Cl | 300 | 0.07 | 56 | 88 |
| CCCC(=O)N(c1ccc(Nc2c3ccccc3nc3ccccc23)cc1)S(C)(=O)=O.Cl | 400 | 0.28 | – | 31 |
| CCCCC(=O)N(c1ccc(Nc2c3ccccc3nc3ccccc23)cc1)S(C)(=O)=O.Cl | 400 | 0.34 | 28 | 68 |
| CCCCCC(=O)N(c1ccc(Nc2c3ccccc3nc3ccccc23)cc1)S(C)(=O)=O.Cl | 150 | 0.45 | – | 41 |
| Br.CCCCCCC(=O)N(c1ccc(Nc2c3ccccc3nc3ccccc23)cc1)S(C)(=O)=O | 150 | 0.54 | 27 | 61 |
| CCCCCCCC(=O)N(c1ccc(Nc2c3ccccc3nc3ccccc23)cc1)S(C)(=O)=O.Cl | 400 | 0.68 | – | 41 |
| CCCCCCCCC(=O)N(c1ccc(Nc2c3ccccc3nc3ccccc23)cc1)S(C)(=O)=O.Cl | 400 | 0.74 | – | 31 |
| COc1cc(N(C(C)=O)S(C)(=O)=O)ccc1Nc1c2ccccc2nc2ccccc12.Cl | 6 | 0.05 | 33 | 70 |
| CCOC(=O)CCC(=O)N(c1ccc(Nc2c3ccccc3nc3c(C)cccc23)c(OC)c1)S(C)(=O)=O | 18 | 0.62 | – | 43 |
| CCCC(=O)N(c1ccc(Nc2c3ccccc3nc3cc(NC(C)=O)ccc23)cc1)S(C)(=O)=O.Cl | 50 | 0.22 | 62 | 98 |
| CCCCC(=O)N(c1ccc(Nc2c3ccccc3nc3cc(NC(C)=O)ccc23)cc1)S(C)(=O)=O.Cl | 80 | 0.36 | 63 | 89 |
| CCCCCC(=O)N(c1ccc(Nc2c3ccccc3nc3cc(NC(C)=O)ccc23)cc1)S(C)(=O)=O.Cl | 42 | 0.51 | 43 | 81 |

| SMILES | Activity (Mus musculus) [mg/kg] | Rm [1] | ILS (L1210 [2]) [%] | ILS (L1210 [3]) [%] |
| --- | --- | --- | --- | --- |
| Br.CCCCCCC(=O)N(c1ccc(Nc2c3ccccc3nc3cc(NC(C)=O)ccc23)cc1)S(C)(=O)=O | 14 | 0.63 | 47 | 71 |
| Br.CCCCCCCC(=O)N(c1ccc(Nc2c3ccccc3nc3cc(NC(C)=O)ccc23)cc1)S(C)(=O)=O | 22 | 0.69 | 45 | 83 |
| Br.CCCCCCCCC(=O)N(c1ccc(Nc2c3ccccc3nc3cc(NC(C)=O)ccc23)cc1)S(C)(=O)=O | 45 | 0.72 | 83 | 143 |
| Br.CCCCCCCCCC(=O)N(c1ccc(Nc2c3ccccc3nc3cc(NC(C)=O)ccc23)cc1)S(C)(=O)=O | 50 | 0.76 | 65 | 98 |
| Br.CCCCCCCCCCC(=O)N(c1ccc(Nc2c3ccccc3nc3cc(NC(C)=O)ccc23)cc1)S(C)(=O)=O | 30 | 0.79 | 39 | 64 |
| Br.CCCCCCCCCCCC(=O)N(c1ccc(Nc2c3ccccc3nc3cc(NC(C)=O)ccc23)cc1)S(C)(=O)=O | 30 | 0.81 | 41 | 72 |
| CC(=O)Nc1ccc2c(Nc3ccc(N(C(=O)C(C)C)S(C)(=O)=O)cc3)c3ccccc3nc2c1.Cl | 50 | 0.29 | 57 | 93 |
| CCC(C)C(=O)N(c1ccc(Nc2c3ccccc3nc3cc(NC(C)=O)ccc23)cc1)S(C)(=O)=O.Cl (stereo not drawn) | 50 | 0.38 | 31 | 68 |
| CC(C)(C)C(=O)N(c1ccc(Nc2c3ccccc3nc3ccccc23)cc1)S(C)(=O)=O.Cl | 250 | 0.31 | – | 47 |
| COC(=O)N(c1ccc(Nc2c3ccccc3nc3ccccc23)cc1)S(C)(=O)=O.Cl | 250 | 0.07 | 36 | 67 |
| CC(=O)N(c1ccc(Nc2c3ccccc3nc3cc(N)ccc23)cc1)S(C)(=O)=O.Cl | 2 | -0.22 | – | 74 |
| Br.CCC(=O)N(c1ccc(Nc2c3ccccc3nc3cc(N)ccc23)cc1)S(C)(=O)=O | 2 | -0.04 | – | 49 |
| CCCC(=O)N(c1ccc(Nc2c3ccccc3nc3cc(N)ccc23)cc1)S(C)(=O)=O.Cl | 1 | 0.13 | – | 53 |
| CCCCC(=O)N(c1ccc(Nc2c3ccccc3nc3cc(N)ccc23)cc1)S(C)(=O)=O.Cl | 1 | 0.31 | – | 61 |
| CCCCCC(=O)N(c1ccc(Nc2c3ccccc3nc3cc(N)ccc23)cc1)S(C)(=O)=O.Cl | 2 | 0.43 | – | 46 |
| CCCCCCC(=O)N(c1ccc(Nc2c3ccccc3nc3cc(N)ccc23)cc1)S(C)(=O)=O.Cl | 2 | 0.51 | – | 31 |
| CCCCCCCC(=O)N(c1ccc(Nc2c3ccccc3nc3cc(N)ccc23)cc1)S(C)(=O)=O.Cl | 2.5 | 0.57 | – | 119 |
| CCCCCCCCC(=O)N(c1ccc(Nc2c3ccccc3nc3cc(N)ccc23)cc1)S(C)(=O)=O.Cl | 2.5 | 0.59 | – | 64 |
| CCOC(=O)CCC(=O)N(c1ccc(Nc2c3ccccc3nc3c(C)cccc23)c(OC)c1)S(C)(=O)=O.CS(=O)(=O)O | 13.3 | – | – | 40 |
| CCN(CC)/N=N/c1ccc2c(Nc3ccc(NS(C)(=O)=O)cc3)c3ccccc3nc2c1.CS(=O)(=O)O | 25 | – | 28 | 96 |
| CCCOC(=O)CCC(=O)N(c1ccc(Nc2c3ccccc3nc3c(C)cccc23)c(OC)c1)S(C)(=O)=O | 75 | 0.75 | – | – |
| CC(=O)Nc1ccc2c(Nc3ccc(NS(C)(=O)=O)cc3)c3ccccc3nc2c1 | 13 | -0.12 | 33 | 114 |
| CS(=O)(=O)Nc1ccc(Nc2c3ccccc3nc3cc(N)ccc23)cc1 | 2.5 | -0.17 | – | 81 |
| CS(=O)(=O)Nc1ccc(Nc2c3ccccc3nc3ccccc23)cc1 | 45 | 0 | 28 | 107 |

— ChEMBL document CHEMBL3244308, “Potential antitumor agents. 22. Latentiated congeners of the 4'-(9-acridinylamino)methanesulfonanilides” (J Med Chem, 1977)
